In data set [1] the test system is Eimeria tenella. The data set is described as follows: The compound was evaluated for the variations in the vulnerability to Eimeria tenella. The conditions noted are these: read-out: MEC. The data set is classed as functional.
Data set [2] is filed under the species Gallus gallus. The data set is described as follows: The compound was evaluate for the minimum amount required to prevent formation of detectable disease lesions against Eimeria tenella infections. The data set is classed as functional. Summed up: (§1)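 Leghorn cockerels infected with Eimeria tenella, screened by a modified version of a published screening method. The minimum effective concentration, in ppm, is the lowest level that prevents detectable lesions.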

Data set [3] deals with Eimeria acervulina. Nature of the data set: The compound was evaluated for the variations in the vulnerability to Eimeria acervulina. Format: functional. The conditions noted are these: read-out: MEC.
Data set [4] is described as follows: Half life in plasma of young cockerels. The conditions noted are these: male, chicken. The data set is classed as ADME, organism-based, Gallus gallus. In a few lines: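 Plasma half-life in young cockerels, about 10 days old, determined by a previously described method.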
The species named for data set [5] is Gallus gallus. Nature of the data set: Minimum effective concentration required to prevent formation of detectable lesions in Eimeria tenella infected leghorn cockerels; value ranges from 15 to 30. The data set is classed as functional. In a few lines: as §1
The test system of data set [6] is Gallus gallus. Nature of the data set: Plasma level measured 3h after oral administration of 4-5 mg/kg body weight in young cockerels. The data set is classed as functional, organism-based. In a few lines:
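Young cockerels, about 10 days old, given 4-5 mg/kg body weight orally; drug level in plasma measured 3 h after dosing, in mcg/mL.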

For data set [7], the species on record is Gallus gallus. The data set is described as follows: Minimum effective concentration required to prevent formation of detectable lesions in Eimeria tenella infected leghorn cockerels; Value ranges from 60-120. Format: functional. Summed up: as §1
The species named for data set [8] is Gallus gallus. Nature of the data set: Minimum effective concentration required to prevent formation of detectable lesions in Eimeria tenella infected leghorn cockerels. The data set is classed as functional. Summed up: as §1
Data set [9] has as its system Eimeria tenella. The data set is described as follows: Minimum effective concentration required to prevent formation of detectable lesions in Eimeria tenella infected leghorn cockerels. The data set is classed as functional. The note with it: read-out: MEC. In a few lines:
as §1

Data set [10] deals with Gallus gallus. The data set is described as follows: Plasma level measured 3h after oral administration of 4-5 mg/kg body weight in older birds. Format: functional, organism-based. In a few lines:
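Older birds, about 9-10 weeks old, given 4-5 mg/kg body weight orally; drug level in plasma measured 3 h after dosing, in mcg/mL.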

A short description of data set [11]: Half life in plasma of older birds. Format: ADME, organism-based, Gallus gallus. The conditions noted are these: chicken. In a few lines: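 Plasma half-life in older birds, about 9-10 weeks old, determined by a previously described method.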
The test system of data set [12] is Eimeria brunetti. The data set is described as follows: The compound was evaluated for the variations in the vulnerability to Eimeria brunetti. Format: functional. The note with it: read-out: MEC.
Data set [13] concerns Eimeria necatrix. The data set is described as follows: The compound was evaluated for the variations in the vulnerability to Eimeria necatrix. The data set is classed as functional. The conditions noted are these: read-out: MEC.
For data set [14], the system named is Eimeria maxima. Nature of the data set: The compound was evaluated for the variations in the vulnerability to Eimeria maxima. The data set is classed as functional. The note with it: read-out: MEC.
For data set [15], the system named is Eimeria tenella. Nature of the data set: The compound was evaluated for the variations in the vulnerability to Eimeria tenella,. Format: functional. The conditions noted are these: read-out: MEC.
In data set [16] the test system is Eimeria acervulina. The data set is described as follows: The compound was evaluated for the variations in the vulnerability to Eimeria acervulina; value ranges from 15-30. Format: functional. The conditions noted are these: read-out: MEC.

From ChEMBL document CHEMBL1121537, “Anticoccidial derivatives of 6-azauracil. 3. Synthesis, high activity, and short plasma half-life of 1-phenyl-6-azauracils containing sulfonamide substituents” (J Med Chem, 1980) come the findings set out here.

The structures appear in SMILES notation.

As to `O=c1cnn(-c2cc(Cl)c(S(=O)(=O)N3CCOCC3)c(Cl)c2)c(=O)[nH]1`, the values for the minimal effective concentration in data set [1] and in data set [3] were 15 µg/mL and 30 µg/mL, respectively. This compound showed an MEC in data set [2] of 30 p.p.m.

Turning to `Cc1cc(-n2ncc(=O)[nH]c2=O)ccc1S(=O)(=O)N1CCOCC1`, the minimal effective concentration in data set [1] is 15 µg/mL; in data set [3], 30 µg/mL. The compound further showed a half-life in [4] of 1.1 h. The MEC in data set [5] was found to be 15 p.p.m. In addition, the Plasma level in data set [6] was 3.1 µg/mL.

For `CN(Cc1ccccc1)S(=O)(=O)c1ccc(-n2ncc(=O)[nH]c2=O)cc1Cl`, the MEC in data set [7] is 60 p.p.m.

Consider `Cc1cccc(-n2ncc(=O)[nH]c2=O)c1`, for which the MEC in [8] is on record as over 120 p.p.m.

`O=c1cnn(-c2cc(Cl)cc(Cl)c2)c(=O)[nH]1`: in [9], the minimal effective concentration turned out to be 4 µg/mL. The Plasma level worked out at 24.3 µg/mL in data set [10] and 14.5 µg/mL in data set [6]. For the same compound, the half-life in [4] is 56 h; in [11], 150 h.

For `Cc1cc(-n2ncc(=O)[nH]c2=O)cc(C)c1S(=O)(=O)N1CCOCC1`, the minimal effective concentration in data set [9] worked out at 15 µg/mL; in [1], 15 µg/mL; in data set [3], 50 µg/mL; in [12], 30 µg/mL; in data set [13] it was 15 µg/mL. The compound further had a half-life in [4] of 1.5 h. The compound further showed a Plasma level in [6] of 0.95 µg/mL.

Consider `O=c1cnn(-c2cc(Cl)c(N3CCOCC3)c(Cl)c2)c(=O)[nH]1`, for which, in data set [2], the MEC stood at 15 p.p.m. The values for the minimal effective concentration in data set [14], in [15] and in [16] were 15 µg/mL, 15 µg/mL and 30 µg/mL, respectively.

On to `Cc1cc(Cl)cc(-n2ncc(=O)[nH]c2=O)c1`, for which the minimal effective concentration in [9] was 15 µg/mL. Also, the Plasma level in data set [10] worked out at 21.7 µg/mL. Moreover, in [11], the half-life is 20 h.

`Cc1cc(C)cc(-n2ncc(=O)[nH]c2=O)c1`: the minimal effective concentration in [9] amounted to 30 µg/mL. Also, the Plasma level was 22.4 µg/mL in data set [10] and 8.1 µg/mL in data set [6]. In addition, the figures for the half-life in [4] and in data set [11] were 6 h and 12 h, respectively.
